Assay results reported in ChEMBL document CHEMBL1142706, “Synthesis and evaluation of (pyridylmethylene)tetrahydronaphthalenes/-indanes and structurally modified derivatives: potent and selective inhibitors of aldosterone synthase” (J Med Chem, 2005).
pIC50: −log10 of the molar value.

Tests used:
[1] = target: T1, Cytochrome P450 11B2, mitochondrial (Homo sapiens, UniProt P19099); assay: In vitro inhibitory concentration against human CYP11B2 expressed in V79MZh hamster fibroblasts incubated with 100 nM of substrate deoxy-corticosterone in presence of the compound
T1 sequence (P19099 whole entry): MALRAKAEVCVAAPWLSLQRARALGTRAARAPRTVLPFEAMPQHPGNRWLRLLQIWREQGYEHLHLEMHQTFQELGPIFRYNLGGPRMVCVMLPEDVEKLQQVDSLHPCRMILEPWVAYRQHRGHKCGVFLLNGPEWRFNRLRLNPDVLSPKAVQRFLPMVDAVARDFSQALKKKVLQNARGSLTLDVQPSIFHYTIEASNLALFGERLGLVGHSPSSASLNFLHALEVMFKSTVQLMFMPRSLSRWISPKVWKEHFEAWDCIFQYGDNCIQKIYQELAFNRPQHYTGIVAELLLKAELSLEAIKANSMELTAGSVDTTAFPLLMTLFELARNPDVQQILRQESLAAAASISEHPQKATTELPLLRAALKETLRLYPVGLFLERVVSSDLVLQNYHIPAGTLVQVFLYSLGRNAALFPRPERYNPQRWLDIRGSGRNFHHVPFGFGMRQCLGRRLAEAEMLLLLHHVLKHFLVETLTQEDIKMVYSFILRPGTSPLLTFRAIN
How it was run: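 Intact V79 MZh hamster fibroblasts expressing human CYP11B1 or CYP11B2, incubated with [4-14C]-11-deoxycorticosterone (100 nM) and inhibitor at no fewer than three concentrations to give IC50. Stopped with ethyl acetate, shaken, centrifuged (10 000g, 2 min); steroids in organic phase analysed by HPTLC/phosphoimager. Mean of four determinations, standard deviation less than 5%.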

[2] = target: T1, Cytochrome P450 11B2, mitochondrial; assay: In vitro inhibition of human CYP11B2 expressed in Schizosaccharomyces pombe incubated with 100 nM of substrate deoxy-corticosterone in presence of 500 nM of compound
Aromatase = target: T2, Aromatase (Homo sapiens, UniProt P11511); assay: In vitro inhibitory concentration against human placental CYP19 incubated with 500 nM of substrate androstenedione in presence of the compound
T2 sequence (P11511 whole entry): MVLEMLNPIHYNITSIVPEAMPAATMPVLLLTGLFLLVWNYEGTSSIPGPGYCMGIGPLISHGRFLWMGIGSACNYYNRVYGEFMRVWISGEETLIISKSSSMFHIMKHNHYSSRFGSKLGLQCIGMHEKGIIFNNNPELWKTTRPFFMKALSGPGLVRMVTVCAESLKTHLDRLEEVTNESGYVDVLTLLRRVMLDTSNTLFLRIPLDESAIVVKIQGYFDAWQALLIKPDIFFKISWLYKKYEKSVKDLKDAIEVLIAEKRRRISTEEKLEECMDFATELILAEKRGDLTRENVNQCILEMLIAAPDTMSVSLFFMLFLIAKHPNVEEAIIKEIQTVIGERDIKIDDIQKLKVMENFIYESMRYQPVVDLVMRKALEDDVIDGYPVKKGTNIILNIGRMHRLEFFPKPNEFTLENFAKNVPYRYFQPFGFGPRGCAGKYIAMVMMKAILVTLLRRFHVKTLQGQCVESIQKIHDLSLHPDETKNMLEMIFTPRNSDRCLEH

CYP17 = target: T3, CYP17 (Homo sapiens, UniProt P05093); assay: In vitro inhibition of human CYP17 expressed in Escherichia coli incubated with 2.5 uM of substrate progesterone in presence of 2.5 uM of compound; conditions: probe progesterone
T3 sequence (P05093 whole entry): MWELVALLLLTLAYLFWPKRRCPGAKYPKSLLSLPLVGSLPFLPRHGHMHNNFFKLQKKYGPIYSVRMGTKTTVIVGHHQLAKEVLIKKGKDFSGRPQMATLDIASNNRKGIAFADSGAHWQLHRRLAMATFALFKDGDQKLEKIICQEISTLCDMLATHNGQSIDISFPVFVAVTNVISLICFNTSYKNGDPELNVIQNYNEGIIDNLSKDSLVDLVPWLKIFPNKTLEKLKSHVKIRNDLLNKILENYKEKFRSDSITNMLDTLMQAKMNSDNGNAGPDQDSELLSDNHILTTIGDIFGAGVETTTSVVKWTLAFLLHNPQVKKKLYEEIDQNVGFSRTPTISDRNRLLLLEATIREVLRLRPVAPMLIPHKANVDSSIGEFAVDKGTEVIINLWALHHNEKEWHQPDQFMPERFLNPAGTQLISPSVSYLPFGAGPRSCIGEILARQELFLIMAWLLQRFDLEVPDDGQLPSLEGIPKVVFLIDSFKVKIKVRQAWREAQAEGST

Homo sapiens = species on record: Homo sapiens; assay: In vitro IC50 ratio against human CYP11B1 to that of human CYP11B2
How it was run: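 IC50 ratio from V79 MZh hamster fibroblasts expressing human CYP11B1 or CYP11B2, each incubated with [4-14C]-11-deoxycorticosterone (100 nM) and inhibitor at no fewer than three concentrations; steroids extracted into ethyl acetate and quantified by HPTLC with phosphoimaging.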

[3] = target: T4, Cytochrome P450 11B1, mitochondrial (Homo sapiens, UniProt P15538); assay: In vitro inhibitory concentration against human CYP11B1 expressed in V79 MZh hamster fibroblasts incubated with 100 nM of substrate deoxy-corticosterone in presence of the compound
T4 sequence (P15538 whole entry): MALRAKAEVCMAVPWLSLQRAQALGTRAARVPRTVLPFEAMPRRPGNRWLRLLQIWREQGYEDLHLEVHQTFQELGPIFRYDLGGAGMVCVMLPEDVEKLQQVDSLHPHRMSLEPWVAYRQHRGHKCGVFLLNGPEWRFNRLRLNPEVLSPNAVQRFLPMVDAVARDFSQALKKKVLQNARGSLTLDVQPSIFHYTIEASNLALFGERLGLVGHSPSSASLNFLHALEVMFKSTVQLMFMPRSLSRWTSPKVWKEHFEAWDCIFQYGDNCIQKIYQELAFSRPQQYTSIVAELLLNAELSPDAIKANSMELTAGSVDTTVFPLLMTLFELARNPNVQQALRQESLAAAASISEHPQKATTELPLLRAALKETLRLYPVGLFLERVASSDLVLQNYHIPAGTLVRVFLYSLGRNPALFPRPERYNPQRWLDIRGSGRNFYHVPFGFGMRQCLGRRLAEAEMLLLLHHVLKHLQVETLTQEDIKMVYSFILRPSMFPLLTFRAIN

pIC50 [1] | inhibition at 0.5 µM [2] [%] | pIC50 (Aromatase) | inhibition at 2.5 µM (CYP17) [%] | Selectivity ratio (Homo sapiens) | Structure (SMILES) | pIC50 [3]
7.85 | 0 | < 4.44 |  |  | Fc1ccc2c(c1)CC/C2=C\c1cccc2ncccc12 | 
 |  |  | 40 | 7.1 | Cc1cccc2c1CC/C2=C\c1cccnc1 | 
7.59 | 24 |  |  |  | COc1ccc2c(c1)/C(=C\c1ccncc1)CC2 | 
7.66 | 32 | 7.00 |  |  | C(=C(c1ccccc1)c1ccccc1)c1ccncc1 | 
 | 14 | 6.10 |  |  | Fc1ccc2c(c1)CC/C2=C/c1cncnc1 | 
 | 43 | 5.34 | 2 |  | Cc1ccc2c(c1)/C(=C\c1cccnc1)CC2 | 
7.59 |  |  | 49 | 30.4 | COc1ccc2c(c1)CC/C2=C/c1cccnc1 | 
 | 40 | 6.74 | 53 |  | Fc1cccc2c1CC/C2=C/c1cccnc1 | 
7.51 | 0 | < 4.44 |  |  | Fc1ccc2c(c1)CC/C2=C/c1cccc2ncccc12 | 
8.05 |  |  | 14 | 33.8 | Clc1cccc2c1CC/C2=C\c1cccnc1 | 
 |  |  | 17 | 0.2 | COc1ccc2c(c1)CCC/C2=C/c1cccnc1 | 
 |  |  | 5 | 35.4 | COc1cccc2c1/C(=C/c1cccnc1)CC2 | 
 |  |  | 24 | 1.9 | Brc1ccc2c(c1)CC/C2=C/c1cccnc1 | 
8.52 | 0 | 5.39 |  |  | C(=C1/CC(c2ccccc2)c2ccccc21)/c1cccnc1 (configuration not stated) | 
7.25 | 36 | 6.00 |  |  | COc1ccc2c(c1)CCC/C2=C/c1ccncc1 | 
 |  |  | 24 | 10.1 | C(=C1\CCCc2ccccc21)/c1cccnc1 | 
8.15 |  |  | 17 | 44.4 | Fc1ccc2c(c1)CC/C2=C\c1cccnc1 | 
7.77 | 18 | 5.36 |  |  | COc1ccc2c(c1)CC/C2=C\c1cncs1 | 
 |  |  | 36 | 42.6 | COc1ccc2c(c1)CC/C2=C\c1cccnc1 | 
7.23 | 11 |  |  |  | COc1ccc2c(c1)CC/C2=C\c1ccncc1 | 
8.10 | 46 | 5.77 |  |  | Cc1ccc2c(c1)/C(=C\c1ccncc1)CC2 | 
8.30 | 17 | 5.32 |  |  | COc1ccc2c(c1)CC/C2=C/c1cncs1 | 
8.52 | 26 |  |  |  | COc1ccc2c(c1)/C(=C/c1ccncc1)CC2 | 
 | 29 | 5.20 | 5 |  | COc1ccc2c(c1)/C(=C/c1cccnc1)CC2 | 
 |  |  | 13 | 30 | CCOc1ccc2c(c1)CC/C2=C\c1cccnc1 | 

pIC50 [1] | inhibition at 0.5 µM [2] [%] | pIC50 (Aromatase) | inhibition at 2.5 µM (CYP17) [%] | Selectivity ratio (Homo sapiens) | Structure (SMILES) | pIC50 [3]
 |  |  | 42 | 36.9 | Fc1cccc2c1CC/C2=C\c1cccnc1 | 
7.96 |  |  | 16 | 11.4 | Fc1ccc2c(c1)CC/C2=C/c1cccnc1 | 
7.66 |  |  | 9 | 32.5 | C(=C1/CCCc2ccccc21)/c1cccnc1 | 
 |  |  | 20 | 15.8 | COc1ccc2c(c1)CCC/C2=C\c1cccnc1 | 
 | 12 | 4.90 | 16 |  | Cc1cccc2c1CC/C2=C/c1cccnc1 | 
8.05 | 5 | 5.44 |  |  | C(=C(c1ccccc1)c1ccccc1)c1cccnc1 | 
 | 27 | 5.41 | 3 |  | Cc1ccc2c(c1)/C(=C/c1cccnc1)CC2 | 
7.70 | 0 | < 4.44 |  |  | Fc1ccc2c(c1)CC/C2=C\c1ccnc2ccccc12 | 
 | 5 | 6.01 | 6 |  | COc1cc2c(cc1OC)/C(=C/c1cccnc1)CCC2 | 
 | 47 | 5.43 |  |  | CC1C/C(=C\c2cccnc2)c2ccccc21 (configuration not stated) | 
7.66 | 31 | 6.10 |  |  | COc1ccc2c(c1)CCC/C2=C\c1ccncc1 | 
 |  |  | 6 | 10.9 | CCOc1ccc2c(c1)CC/C2=C/c1cccnc1 | 
 |  |  | 28 | 3.7 | Clc1ccc2c(c1)CC/C2=C/c1cccnc1 | 
 | 0 | < 4.44 | 1 |  | C(=C1/CCc2cc(OCc3ccccc3)ccc21)/c1cccnc1 | 
8.40 | 41 | 5.89 |  |  | Cc1ccc2c(c1)/C(=C/c1ccncc1)CC2 | 
 |  |  | 5 |  | N#Cc1ccc(C2CCCc3cncn32)cc1 (configuration not stated) [FADROZOLE] | 
8.30 | 6 | 5.56 |  |  | C(=C1c2ccccc2-c2ccccc21)c1ccncc1 | 
 |  |  | 26 | 56.6 | Clc1ccc2c(c1)CC/C2=C\c1cccnc1 | 
7.51 |  |  | 32 | 21.1 | Clc1cccc2c1CC/C2=C/c1cccnc1 | 
8.10 |  |  |  |  | C(=C1/CCc2ccccc21)/c1ccncc1 | 
7.96 | 29 | 7.05 |  |  | COc1cc2c(cc1OC)/C(=C/c1ccncc1)CCC2 | 
 |  |  | 16 | 52.4 | Brc1ccc2c(c1)CC/C2=C\c1cccnc1 | 
7.85 | 0 | < 4.44 |  |  | Fc1ccc2c(c1)CC/C2=C/c1ccnc2ccccc12 | 
7.26 | 13 |  |  |  | COc1ccc2c(c1)CC/C2=C/c1ccncc1 | 
8.22 | 0 | 5.32 |  |  | C(=C1c2ccccc2-c2ccccc21)c1cccnc1 | 

Structure (SMILES) | pIC50 [1] | inhibition at 0.5 µM [2] [%] | pIC50 (Aromatase) | inhibition at 2.5 µM (CYP17) [%] | Selectivity ratio (Homo sapiens) | pIC50 [3]
Clc1ccc2c(c1)CC/C2=C/c1ccncc1 | 6.52 | 37 | 5.70 |  |  | 
Clc1ccc2c(c1)CC/C2=C\c1ccncc1 | 5.82 |  |  |  |  | 5.82
